Measurements from ChEMBL document CHEMBL4364266, “Design, synthesis and biological evaluation of novel 2,3,4,9-tetrahydro-1H-pyrido[3,4-b]indole triazole derivatives as potent TRPV1 antagonists” (Eur J Med Chem, 2019).
Active and inactive are the calls of the source.

Tests used:
Mus musculus [1] = experiment: Antinociceptive activity in KM mouse model of capsaicin-induced pain assessed as reduction in paw licking time at 1 to 10 mg/kg, po administered as single dose pretreated for 30 mins followed by capsaicin challenge and measured for 5 mins; type: functional, organism-based
[2] = target: T1, Transient receptor potential cation channel subfamily V member 1 (Homo sapiens, UniProt Q8NER1); experiment: Antagonist activity at low pH-induced human recombinant TRPV1 expressed in CHO-K1 cells co-expressing aequorin at 50 uM incubated for 2.5 mins in presence of ATP followed by hydrochloride addition at pH 5 by luminescence assay relative to control; type: cell-based
T1 sequence (Q8NER1 whole entry): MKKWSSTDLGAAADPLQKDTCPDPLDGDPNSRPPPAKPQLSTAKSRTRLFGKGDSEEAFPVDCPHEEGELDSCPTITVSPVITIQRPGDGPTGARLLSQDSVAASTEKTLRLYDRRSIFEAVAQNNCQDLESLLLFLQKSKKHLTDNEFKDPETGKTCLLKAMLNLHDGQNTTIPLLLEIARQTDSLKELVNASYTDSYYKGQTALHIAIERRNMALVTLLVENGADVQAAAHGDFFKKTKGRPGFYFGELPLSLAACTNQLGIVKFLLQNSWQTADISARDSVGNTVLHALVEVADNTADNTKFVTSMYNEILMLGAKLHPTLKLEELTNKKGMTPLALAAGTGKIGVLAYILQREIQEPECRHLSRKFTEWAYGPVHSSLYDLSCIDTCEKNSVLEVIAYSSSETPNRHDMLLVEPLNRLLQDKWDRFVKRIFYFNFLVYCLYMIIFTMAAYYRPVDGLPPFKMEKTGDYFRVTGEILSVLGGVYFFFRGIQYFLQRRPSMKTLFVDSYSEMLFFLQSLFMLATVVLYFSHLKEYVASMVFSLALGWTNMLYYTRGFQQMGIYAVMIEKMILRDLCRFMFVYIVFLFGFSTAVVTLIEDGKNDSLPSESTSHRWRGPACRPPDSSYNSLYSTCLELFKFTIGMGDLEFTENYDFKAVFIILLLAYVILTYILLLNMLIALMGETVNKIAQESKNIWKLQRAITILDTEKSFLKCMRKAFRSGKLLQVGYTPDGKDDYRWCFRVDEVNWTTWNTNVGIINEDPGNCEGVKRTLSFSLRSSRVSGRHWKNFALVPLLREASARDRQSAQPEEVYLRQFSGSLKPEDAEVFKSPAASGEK
How it was run: (§1)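 Aequorin cells expressing recombinant human TRPV1 were loaded with coelenterazine for 4 h in the dark. Assay buffer was DMEM-F12 with 15 mM HEPES (pH 7.0) and 0.1% BSA. Cells were added to compound and incubated 2.5 min, then challenged with capsaicin or with HCl at pH 5.0, and luminescence was read at once. Digitonin (100 µM) and ATP (50 µM) served as reference blanks. Mean ± SEM of at least three experiments.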

[3] = Absorption rate constant in Sprague-Dawley rat at 10 mg/kg, po measured up to 12 hrs by UPLC-QTOF/MS analysis; type: ADME, organism-based; conditions: in vivo
How it was run: (§2)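 Male Sprague-Dawley rats (220-250 g, n = 3), jugular vein cannulated 1 day before dosing and fasted overnight. Given 10 mg/kg by oral gavage as a suspension in 0.5% sodium carboxymethyl cellulose. Jugular blood drawn at 0.25, 0.5, 1, 2, 4, 6, 8 and 12 h into heparin tubes. Plasma deproteinized with acetonitrile and analysed by UPLC-QTOF/MS. Parameters from a one-compartment model.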

Mus musculus [4] = experiment: Antinociceptive activity in KM mouse model of acetic acid induced pain assessed as suppression of writhes at 1 to 10 mg/kg, po administered as single dose pretreated for 30 mins followed by acetic acid challenge and measured for 15 mins; type: functional, organism-based
[5] = Elimination half-life in Sprague-Dawley rat at 10 mg/kg, po measured up to 12 hrs by UPLC-QTOF/MS analysis; type: ADME, organism-based; conditions: in vivo, read-out: beta t1/2 (converted); how it was run: as §2
[6] = Cmax in Sprague-Dawley rat at 10 mg/kg, po measured up to 12 hrs by UPLC-QTOF/MS analysis; type: ADME, organism-based; set-up: dose 10 mg/kg, route oral; conditions: in vivo; how it was run: as §2
Mus musculus [7] = experiment: Antinociceptive activity in KM mouse model of capsaicin-induced pain assessed as reduction in paw licking time at 30 mg/kg, po administered as single dose pretreated for 30 mins followed by capsaicin challenge and measured for 5 mins; type: functional, organism-based
How it was run: (§3)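 Male KM mice (18-22 g, n = 6 per group) received 30 mg/kg intragastrically as a suspension in 0.5% CMC-Na, 30 min before testing. Capsaicin test: 20 µL capsaicin injected s.c. into the dorsal right hind paw, with paw licking time summed over 5 min. Writhing test: 0.6% acetic acid given i.p. at 0.1 mL/10 g, with writhes counted for 15 min. Tail-flick test: 12 s cut-off.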

[8] = target: T1, Transient receptor potential cation channel subfamily V member 1; experiment: Antagonist activity at capsaicin-induced human recombinant TRPV1 expressed in CHO-K1 cells co-expressing aequorin incubated for 2.5 mins in presence of ATP followed by capsaicin addition by luminescence assay; type: cell-based; how it was run: as §1
Mus musculus [9] = experiment: Antinociceptive activity in KM mouse model of thermal-induced nociception assessed as increase in latency to tail withdrawal at 1 to 10 mg/kg, po administered as single dose pretreated for 30 mins; type: functional, organism-based
[10] = Volume of distribution in Sprague-Dawley rat at 10 mg/kg, po measured up to 12 hrs by UPLC-QTOF/MS analysis; type: ADME, organism-based; conditions: in vivo; how it was run: as §2
[11] = AUC (0 to infinity) in Sprague-Dawley rat at 10 mg/kg, po measured up to 12 hrs by UPLC-QTOF/MS analysis; type: ADME, organism-based; set-up: dose 10 mg/kg, route oral, time infinity; conditions: in vivo; how it was run: as §2
[12] = Mean residence time in Sprague-Dawley rat at 10 mg/kg, po measured up to 12 hrs by UPLC-QTOF/MS analysis; type: ADME, organism-based; conditions: in vivo; how it was run: as §2
[13] = Tmax in Sprague-Dawley rat at 10 mg/kg, po measured up to 12 hrs by UPLC-QTOF/MS analysis; type: ADME, organism-based; conditions: in vivo; how it was run: as §2
Mus musculus [14] = experiment: Antinociceptive activity in KM mouse model of thermal-induced nociception assessed as increase in latency to tail withdrawal at 30 mg/kg, po administered as single dose pretreated for 30 mins; type: functional, organism-based; how it was run: as §3
[15] = Clearance in Sprague-Dawley rat at 10 mg/kg, po measured up to 12 hrs by UPLC-QTOF/MS analysis; type: ADME, organism-based; conditions: in vivo; how it was run: as §2
Mus musculus [16] = experiment: Effect on body temperature in KM mouse assessed as increase in rectal temperature at 30 mg/kg, po administered as single dose measured every 30 mins for 120 mins by electric probe thermometer; type: functional, organism-based
How it was run: (§4)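 Male KM mice (n = 6) were dosed intragastrically with 30 mg/kg in 0.5% CMC-Na, or with vehicle. Body temperature was taken with an electric probe thermometer at 0, 30, 60, 90 and 120 min after dosing. Results given as temperature or as the change from 0 min, mean ± SEM, with Dunnett's test against vehicle.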

Mus musculus [17] = experiment: Antinociceptive activity in KM mouse model of acetic acid induced pain assessed as suppression of writhes at 30 mg/kg, po administered as single dose pretreated for 30 mins followed by acetic acid challenge and measured for 15 mins; type: functional, organism-based; how it was run: as §3
[18] = Elimination rate constant in Sprague-Dawley rat at 10 mg/kg, po measured up to 12 hrs by UPLC-QTOF/MS analysis; type: ADME, organism-based; conditions: in vivo; how it was run: as §2
Mus musculus [19] = experiment: Effect on body temperature in KM mouse assessed as increase in rectal temperature at 30 mg/kg, po administered as single dose measured every 30 mins for 60 mins by electric probe thermometer; type: functional, organism-based; how it was run: as §4

Structure (SMILES) | inhibition [2] [%] | IC50 [8] [nM] | other results
FC(F)(F)c1cccc(-n2cc(CN3CCc4c([nH]c5ccccc45)C3)nn2)c1 | 62 | 89 | Activity (Mus musculus [1]): inactive; ka [3]: 0.77 h⁻¹; Activity (Mus musculus [4]): inactive; half-life [5]: 0.9 h; Cmax [6]: 123 ng/mL; Activity (Mus musculus [7]): Active; Activity (Mus musculus [9]): inactive; Vd [10]: 30.4 L/kg; AUC(0-inf) [11]: 441 ng·h/mL; MRT [12]: 2.64 h; Tmax [13]: 1.3 h; Activity (Mus musculus [14]): Active; CL/F [15]: 378 mL/min/kg; Activity (Mus musculus [16]): inactive; Activity (Mus musculus [17]): Active; k el at 12 h [18]: 0.000208 s⁻¹
Cc1cc(C)c(-n2cc(CN3CCc4c([nH]c5ccccc45)C3)nn2)c(C)c1 | 13 |  | 
CC(C)c1cccc(-n2cc(CN3CCc4c([nH]c5ccccc45)C3)nn2)c1 | 40 | 1670 | 
CC(C)c1ccccc1-n1cc(CN2CCc3c([nH]c4ccccc34)C2)nn1 | 67 | 2530 | 
COc1ccc(-n2cc(CN3CCc4c([nH]c5ccccc45)C3)nn2)cc1OC | 74 | 1120 | 
CC(C)(C)c1ccc(-n2cc(CN3CCc4cc(Cl)ccc43)nn2)cc1 | 24 | 27100 | 
Cc1ccc(C)c(-n2cc(CN3CCc4c([nH]c5ccccc45)C3)nn2)c1 | 67 | 1540 | 
Clc1ccccc1-n1cc(CN2CCc3c([nH]c4ccccc34)C2)nn1 | 64 | 243 | 
Clc1cccc(-n2cc(CN3CCc4c([nH]c5ccccc45)C3)nn2)c1 | 71 | 416 | 
Fc1ccccc1-n1cc(CN2CCc3c([nH]c4ccccc34)C2)nn1 | 57 | 232 | 
Fc1cccc(-n2cc(CN3CCc4c([nH]c5ccccc45)C3)nn2)c1 | 71 | 385 | 
CC(C)c1cccc(-n2cc(CN3CCc4ccccc43)nn2)c1 | 17 |  | 
c1ccc(-n2cc(CN3CCc4c([nH]c5ccccc45)C3)nn2)cc1 | 68 | 314 | 
Cc1ccc(-n2cc(CN3CCc4c([nH]c5ccccc45)C3)nn2)c([N+](=O)[O-])c1 | 71 |  | 
Fc1cccc(-n2cc(CN3CCc4ccccc43)nn2)c1 | 35 | 19400 | 
CC(C)(C)c1ccc(-n2cc(CN3CCc4c([nH]c5ccccc45)C3)nn2)cc1 | 61 | 1220 | 
Cc1cc(C)nc(-n2cc(CN3CCc4c([nH]c5ccccc45)C3)nn2)c1 | 13 |  | 
CC(C)(C)c1ccc(-n2cc(CN3CCc4ccccc43)nn2)cc1 | 32 | 22600 | 
COc1ccc(-n2cc(CN3CCc4c([nH]c5ccccc45)C3)nn2)cc1 | 55 | 1200 | 

Structure (SMILES) | inhibition [2] [%] | IC50 [8] [nM] | other results
Cc1ccc(-n2cc(CN3CCc4c([nH]c5ccccc45)C3)nn2)cc1Cl | 48 |  | 
FC(F)(F)c1ccccc1-n1cc(CN2CCc3ccccc32)nn1 | 55 | 4940 | 
Clc1ccc(Cl)c(-n2cc(CN3CCc4c([nH]c5ccccc45)C3)nn2)c1 | 79 | 112 | Activity (Mus musculus [1]): inactive; Activity (Mus musculus [4]): inactive; Activity (Mus musculus [7]): Active; Activity (Mus musculus [9]): inactive; Activity (Mus musculus [14]): Active; Activity (Mus musculus [19]): Active; Activity (Mus musculus [17]): Active
Fc1ccc(-n2cc(CN3CCc4c([nH]c5ccccc45)C3)nn2)cc1 | 74 | 494 | 
O=[N+]([O-])c1ccc(-n2cc(CN3CCc4c([nH]c5ccccc45)C3)nn2)cc1 | 86 | 121 | Activity (Mus musculus [1]): inactive; Activity (Mus musculus [4]): inactive; Activity (Mus musculus [7]): Active; Activity (Mus musculus [9]): inactive; Activity (Mus musculus [14]): Active; Activity (Mus musculus [19]): Active; Activity (Mus musculus [17]): Active
Fc1ccc2c(c1)CCN2Cc1cn(-c2ccc(Cl)cc2)nn1 | 12 |  | 
CC(C)c1ccccc1-n1cc(CN2CCc3ccccc32)nn1 | 39 |  | 
COc1ccccc1-n1cc(CN2CCc3c([nH]c4ccccc34)C2)nn1 | 64 | 1880 | 
Clc1ccc(-n2cc(CN3CCc4ccccc43)nn2)cc1 | 42 | 12600 | 
O=[N+]([O-])c1ccccc1-n1cc(CN2CCc3c([nH]c4ccccc34)C2)nn1 | 85 | 108 | Activity (Mus musculus [1]): inactive; Activity (Mus musculus [4]): inactive; Activity (Mus musculus [7]): Active; Activity (Mus musculus [9]): inactive; Activity (Mus musculus [14]): Active; Activity (Mus musculus [19]): Active; Activity (Mus musculus [17]): Active
O=[N+]([O-])c1cc(Cl)ccc1-n1cc(CN2CCc3c([nH]c4ccccc34)C2)nn1 | 67 | 394 | 
c1cc(-n2cc(CN3CCc4c([nH]c5ccccc45)C3)nn2)c2ccncc2c1 | 59 | 2160 | 
Clc1ccc(-n2cc(CN3CCc4c([nH]c5ccccc45)C3)nn2)cc1Cl | 73 | 341 | 
Clc1ccc(-n2cc(CN3CCc4c([nH]c5ccccc45)C3)nn2)cc1 | 73 | 495 | 
Brc1ccc(-n2cc(CN3CCc4c([nH]c5ccccc45)C3)nn2)cc1 | 78 | 788 | 
Clc1ccc(-n2cc(CN3CCc4cc(Cl)ccc43)nn2)cc1 | 34 |  | 
Clc1ncccc1-n1cc(CN2CCc3c([nH]c4ccccc34)C2)nn1 | 72 | 3490 | 
FC(F)(F)c1ccc(-n2cc(CN3CCc4c([nH]c5ccccc45)C3)nn2)cc1 | 79 | 204 | 
